Consider one compound from ChEMBL document CHEMBL2331439 (J Med Chem, 2013).

Structures are written as SMILES.

The target of experiment [1] is Casein kinase II subunit alpha (Homo sapiens) (UniProt P68400). The experiment in a line: Inhibition of recombinant CSNK2A1 (unknown origin) at 5 uM by FRET-based Z'-LYTE assay. In short, it runs like this: (§1)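 Single-point panel screen at 5 μM in duplicate. ATP is at the apparent Km of each kinase, and the Z'-LYTE FRET peptide substrate is used. Each point has two control wells: a protease control for interference with development and a fluorescence control for interference with the FRET read-out. Values above 100% are treated as maximal inhibition and values below 0% as none.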
Sequence of Casein kinase II subunit alpha (Homo sapiens) (P68400 whole entry, looked up): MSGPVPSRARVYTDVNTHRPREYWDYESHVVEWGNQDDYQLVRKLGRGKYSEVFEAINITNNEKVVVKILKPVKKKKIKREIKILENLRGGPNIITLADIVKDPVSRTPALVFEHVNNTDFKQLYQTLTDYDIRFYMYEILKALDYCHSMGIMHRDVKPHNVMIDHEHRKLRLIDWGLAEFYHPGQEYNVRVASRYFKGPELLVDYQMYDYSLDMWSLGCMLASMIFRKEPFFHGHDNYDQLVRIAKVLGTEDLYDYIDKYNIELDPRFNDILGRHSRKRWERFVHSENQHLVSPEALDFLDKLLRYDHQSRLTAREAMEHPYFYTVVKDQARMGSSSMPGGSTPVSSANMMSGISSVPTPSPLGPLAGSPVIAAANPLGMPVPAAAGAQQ

Experiment [2] addresses Proto-oncogene tyrosine-protein kinase receptor Ret (Homo sapiens) (UniProt P07949). The experiment in a line: Inhibition of recombinant RET (unknown origin) at 5 uM by FRET-based Z'-LYTE assay. In short, it runs like this: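 Z'-LYTE FRET peptide (coumarin/fluorescein) phosphorylation was followed by protease development. Wells included a protease control for interference with development and a fluorescence control for interference with the FRET read. Values above 100% or below 0% were treated as maximal or no inhibition.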

Experiment [3] deals with Phosphatidylinositol 4,5-bisphosphate 3-kinase catalytic subunit gamma isoform (Homo sapiens) (UniProt P48736). The experiment in a line: Inhibition of recombinant PIK3CG (unknown origin) at 5 uM after 1 hr by FRET-based adapta assay. In short, it runs like this: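 After inhibitor and all reaction components are added, the reaction runs for 1 h. ADP formed by the kinase displaces an antibody-tracer complex, so reduced ADP gives a high TR-FRET signal. Inhibition is calculated against a control.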
Sequence of Phosphatidylinositol 4,5-bisphosphate 3-kinase catalytic subunit gamma isoform (Homo sapiens) (P48736 whole entry, looked up, canonical isoform): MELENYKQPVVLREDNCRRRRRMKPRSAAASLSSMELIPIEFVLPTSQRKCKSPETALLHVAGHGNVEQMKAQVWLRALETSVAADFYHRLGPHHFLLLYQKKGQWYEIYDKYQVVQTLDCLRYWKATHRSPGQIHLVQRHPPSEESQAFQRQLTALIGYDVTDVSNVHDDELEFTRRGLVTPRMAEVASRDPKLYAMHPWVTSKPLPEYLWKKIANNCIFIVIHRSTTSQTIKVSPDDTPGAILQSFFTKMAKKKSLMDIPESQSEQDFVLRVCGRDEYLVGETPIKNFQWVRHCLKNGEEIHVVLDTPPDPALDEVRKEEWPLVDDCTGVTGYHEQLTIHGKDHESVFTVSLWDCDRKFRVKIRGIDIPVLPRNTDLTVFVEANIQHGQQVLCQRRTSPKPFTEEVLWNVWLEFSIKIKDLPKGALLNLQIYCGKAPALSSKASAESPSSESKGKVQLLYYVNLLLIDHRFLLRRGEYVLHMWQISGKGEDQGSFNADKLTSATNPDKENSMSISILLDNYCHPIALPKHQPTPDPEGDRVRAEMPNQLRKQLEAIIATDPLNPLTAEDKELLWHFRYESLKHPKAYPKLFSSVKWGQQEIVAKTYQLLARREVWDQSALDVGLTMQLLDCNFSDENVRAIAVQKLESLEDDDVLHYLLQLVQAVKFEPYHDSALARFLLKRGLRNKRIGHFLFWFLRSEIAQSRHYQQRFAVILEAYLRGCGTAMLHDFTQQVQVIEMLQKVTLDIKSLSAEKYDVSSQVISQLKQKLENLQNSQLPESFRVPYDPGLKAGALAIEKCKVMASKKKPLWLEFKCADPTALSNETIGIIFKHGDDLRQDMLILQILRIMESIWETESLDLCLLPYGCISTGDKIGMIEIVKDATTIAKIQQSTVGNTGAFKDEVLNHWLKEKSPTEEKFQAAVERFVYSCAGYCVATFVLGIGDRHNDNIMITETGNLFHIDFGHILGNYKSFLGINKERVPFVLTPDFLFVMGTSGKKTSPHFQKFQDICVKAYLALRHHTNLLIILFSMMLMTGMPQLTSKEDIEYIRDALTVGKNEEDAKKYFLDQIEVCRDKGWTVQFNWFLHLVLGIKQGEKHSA

Experiment [4] concerns the target Inhibitor of nuclear factor kappa-B kinase subunit beta (Homo sapiens) (UniProt O14920). The experiment in a line: Inhibition of recombinant IKBKB (unknown origin) at 5 uM by FRET-based Z'-LYTE assay. The gist of the method:
as §1

Experiment [5] has as its target Serine/threonine-protein kinase mTOR (Homo sapiens) (UniProt P42345). The experiment in a line: Inhibition of recombinant FRAP1 (unknown origin) at 5 uM by FRET-based Z'-LYTE assay. The gist of the method: as §1
Experiment [6] addresses AMP-activated protein kinase (AMPK) alpha-1/beta-1/gamma-1 (Homo sapiens) (UniProt P54619+Q9Y478+Q13131). The experiment in a line: Inhibition of recombinant AMPK A1/B1/G1 (unknown origin) at 5 uM by FRET-based Z'-LYTE assay. Type of experiment: protein-complex assay. The gist of the method: as §1
Experiment [7] has as its target T1, Serine/threonine-protein kinase Nek1 (Homo sapiens, UniProt Q96PY6).
T1 sequence (Q96PY6 whole entry): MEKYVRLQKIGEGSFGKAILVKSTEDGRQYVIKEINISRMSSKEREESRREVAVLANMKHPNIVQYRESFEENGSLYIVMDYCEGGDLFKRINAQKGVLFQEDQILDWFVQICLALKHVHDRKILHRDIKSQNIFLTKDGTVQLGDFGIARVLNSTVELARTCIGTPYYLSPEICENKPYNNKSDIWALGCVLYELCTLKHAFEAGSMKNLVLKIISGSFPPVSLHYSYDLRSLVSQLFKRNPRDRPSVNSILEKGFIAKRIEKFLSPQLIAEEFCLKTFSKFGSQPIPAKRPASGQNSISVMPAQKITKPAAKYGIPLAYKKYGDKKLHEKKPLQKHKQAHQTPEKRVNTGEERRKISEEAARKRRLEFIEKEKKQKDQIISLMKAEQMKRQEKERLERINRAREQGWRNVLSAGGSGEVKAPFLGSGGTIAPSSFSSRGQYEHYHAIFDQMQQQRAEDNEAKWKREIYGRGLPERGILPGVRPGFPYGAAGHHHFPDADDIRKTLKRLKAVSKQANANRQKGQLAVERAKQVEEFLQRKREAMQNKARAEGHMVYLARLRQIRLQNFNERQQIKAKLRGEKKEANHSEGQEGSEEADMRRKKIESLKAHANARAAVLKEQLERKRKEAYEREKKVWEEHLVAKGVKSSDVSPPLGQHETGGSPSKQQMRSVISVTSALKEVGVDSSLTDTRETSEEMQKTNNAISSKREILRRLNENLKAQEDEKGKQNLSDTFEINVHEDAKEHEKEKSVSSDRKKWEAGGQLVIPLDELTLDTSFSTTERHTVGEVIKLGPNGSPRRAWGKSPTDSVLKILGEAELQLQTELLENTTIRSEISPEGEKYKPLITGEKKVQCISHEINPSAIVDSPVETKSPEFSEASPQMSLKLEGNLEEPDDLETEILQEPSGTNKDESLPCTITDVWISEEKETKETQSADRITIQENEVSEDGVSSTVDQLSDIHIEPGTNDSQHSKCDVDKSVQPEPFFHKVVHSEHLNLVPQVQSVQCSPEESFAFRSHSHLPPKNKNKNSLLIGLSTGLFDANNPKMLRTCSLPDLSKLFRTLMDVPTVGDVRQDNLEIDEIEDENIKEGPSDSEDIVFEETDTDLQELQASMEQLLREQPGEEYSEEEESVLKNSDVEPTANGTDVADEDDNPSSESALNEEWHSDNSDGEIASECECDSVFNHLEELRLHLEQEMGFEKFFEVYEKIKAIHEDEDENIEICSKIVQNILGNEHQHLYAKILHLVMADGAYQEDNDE
The experiment in a line: Inhibition of recombinant NEK1 (unknown origin) by FRET-based Z'-LYTE assay.

Experiment [8] has as its target AMP-activated protein kinase (AMPK) alpha-1/beta-1/gamma-1 (Homo sapiens, UniProt P54619+Q13131+Q9Y478). The experiment in a line: Inhibition of recombinant AMPK A1/B1/G1 (unknown origin) by FRET-based Z'-LYTE assay. Type of experiment: protein-complex assay.
Experiment [9] addresses Serine/threonine-protein kinase PAK 4 (Homo sapiens) (UniProt O96013). The experiment in a line: Inhibition of recombinant PAK4 (unknown origin) at 5 uM by FRET-based Z'-LYTE assay. In short, it runs like this: as §1

Sequence of AMP-activated protein kinase (AMPK) alpha-1/beta-1/gamma-1 (Homo sapiens) (P54619 whole entry): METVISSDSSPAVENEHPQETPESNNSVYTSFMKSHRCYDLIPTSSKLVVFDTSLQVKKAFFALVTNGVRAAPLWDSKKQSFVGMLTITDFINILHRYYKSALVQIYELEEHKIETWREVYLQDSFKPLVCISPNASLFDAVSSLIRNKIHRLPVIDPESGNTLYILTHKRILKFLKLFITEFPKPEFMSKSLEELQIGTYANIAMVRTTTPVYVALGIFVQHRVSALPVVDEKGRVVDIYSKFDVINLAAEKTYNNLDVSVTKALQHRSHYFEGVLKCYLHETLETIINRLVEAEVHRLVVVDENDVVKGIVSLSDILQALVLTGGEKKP
Sequence of AMP-activated protein kinase (AMPK) alpha-1/beta-1/gamma-1 (Homo sapiens) (Q13131 whole entry partner): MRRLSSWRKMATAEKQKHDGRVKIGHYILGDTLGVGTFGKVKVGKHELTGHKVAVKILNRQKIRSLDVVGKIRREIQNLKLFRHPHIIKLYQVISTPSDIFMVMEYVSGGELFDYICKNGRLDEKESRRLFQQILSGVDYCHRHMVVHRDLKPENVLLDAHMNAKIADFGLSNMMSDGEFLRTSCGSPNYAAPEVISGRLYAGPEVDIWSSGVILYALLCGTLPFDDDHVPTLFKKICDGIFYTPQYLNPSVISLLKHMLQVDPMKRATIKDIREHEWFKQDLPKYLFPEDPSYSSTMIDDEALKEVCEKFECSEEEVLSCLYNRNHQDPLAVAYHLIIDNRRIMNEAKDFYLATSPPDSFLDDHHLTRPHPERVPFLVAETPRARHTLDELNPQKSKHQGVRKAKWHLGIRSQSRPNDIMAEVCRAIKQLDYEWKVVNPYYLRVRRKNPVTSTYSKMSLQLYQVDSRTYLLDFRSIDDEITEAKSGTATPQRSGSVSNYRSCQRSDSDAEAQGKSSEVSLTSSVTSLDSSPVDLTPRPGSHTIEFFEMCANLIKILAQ
Sequence of AMP-activated protein kinase (AMPK) alpha-1/beta-1/gamma-1 (Homo sapiens) (Q9Y478 2-270 partner limits assumed): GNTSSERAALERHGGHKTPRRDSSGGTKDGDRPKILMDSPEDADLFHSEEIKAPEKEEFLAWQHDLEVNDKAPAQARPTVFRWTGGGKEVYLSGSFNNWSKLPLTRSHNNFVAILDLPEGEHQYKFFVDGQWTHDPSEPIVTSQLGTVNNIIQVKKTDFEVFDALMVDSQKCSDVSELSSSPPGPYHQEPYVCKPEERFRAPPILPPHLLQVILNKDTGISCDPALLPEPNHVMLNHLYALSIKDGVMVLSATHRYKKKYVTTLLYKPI
Sequence of AMP-activated protein kinase (AMPK) alpha-1/beta-1/gamma-1 (P54619 whole entry): as the sequence (P54619 whole entry) above
Sequence of AMP-activated protein kinase (AMPK) alpha-1/beta-1/gamma-1 (Q9Y478 whole entry): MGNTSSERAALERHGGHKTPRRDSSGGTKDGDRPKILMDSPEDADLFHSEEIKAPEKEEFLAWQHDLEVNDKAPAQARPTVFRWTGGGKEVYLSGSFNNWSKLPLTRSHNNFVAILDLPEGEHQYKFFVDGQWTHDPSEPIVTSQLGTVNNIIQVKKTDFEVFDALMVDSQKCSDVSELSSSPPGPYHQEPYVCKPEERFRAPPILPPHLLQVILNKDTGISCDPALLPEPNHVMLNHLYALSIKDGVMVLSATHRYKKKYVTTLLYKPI
Sequence of AMP-activated protein kinase (AMPK) alpha-1/beta-1/gamma-1 (Q13131 whole entry): as the sequence (Q13131 whole entry partner) above
Sequence of Proto-oncogene tyrosine-protein kinase receptor Ret (Homo sapiens) (P07949 whole entry): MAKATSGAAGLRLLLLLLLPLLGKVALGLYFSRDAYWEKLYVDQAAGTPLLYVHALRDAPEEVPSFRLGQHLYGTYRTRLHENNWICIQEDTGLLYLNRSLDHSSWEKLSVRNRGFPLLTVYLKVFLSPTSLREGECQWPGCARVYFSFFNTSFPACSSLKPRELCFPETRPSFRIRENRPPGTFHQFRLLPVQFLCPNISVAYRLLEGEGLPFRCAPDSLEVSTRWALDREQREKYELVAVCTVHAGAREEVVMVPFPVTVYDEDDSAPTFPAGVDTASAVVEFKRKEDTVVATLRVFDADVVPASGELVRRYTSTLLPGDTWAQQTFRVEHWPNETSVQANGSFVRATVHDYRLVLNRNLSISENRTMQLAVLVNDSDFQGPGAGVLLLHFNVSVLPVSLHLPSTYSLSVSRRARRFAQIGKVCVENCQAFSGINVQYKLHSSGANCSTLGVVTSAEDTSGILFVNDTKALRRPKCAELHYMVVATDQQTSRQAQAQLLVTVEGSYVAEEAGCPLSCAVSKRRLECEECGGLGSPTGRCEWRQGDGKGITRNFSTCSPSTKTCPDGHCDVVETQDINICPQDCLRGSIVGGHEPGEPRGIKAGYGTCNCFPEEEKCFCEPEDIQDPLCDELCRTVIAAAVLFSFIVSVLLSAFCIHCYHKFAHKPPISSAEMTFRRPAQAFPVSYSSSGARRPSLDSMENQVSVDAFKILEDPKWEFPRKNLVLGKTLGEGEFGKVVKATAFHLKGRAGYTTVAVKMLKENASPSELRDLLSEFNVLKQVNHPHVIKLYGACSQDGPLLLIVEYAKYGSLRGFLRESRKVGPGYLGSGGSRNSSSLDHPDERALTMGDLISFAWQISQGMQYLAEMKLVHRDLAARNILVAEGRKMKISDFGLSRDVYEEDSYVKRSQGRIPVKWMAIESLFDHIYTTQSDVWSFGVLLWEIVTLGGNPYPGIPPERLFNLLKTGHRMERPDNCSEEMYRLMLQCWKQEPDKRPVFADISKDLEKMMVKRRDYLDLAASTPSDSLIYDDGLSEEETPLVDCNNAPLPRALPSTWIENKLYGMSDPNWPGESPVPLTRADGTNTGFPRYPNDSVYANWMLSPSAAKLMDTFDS

One may read the inhibition as the drop in the measured response relative to a control, in per cent. The IC50 is the point on the concentration scale where inhibition reaches its midpoint. As to `O=C1/C(=C/c2ccccn2)CNC/C1=C\c1ccccn1`, the inhibition in experiment [1] is 5%; in experiment [2], 21%; in experiment [3], 34%; in experiment [4], 107%; in experiment [5], -5%; in experiment [6], 95%. Moreover, the inhibition in experiment [9] worked out at 18%. Moreover, the IC50 in [7] was 0.5 µM; in experiment [8] it was 1.5 µM.
